High-throughput results from PubChem.
ABHD4 inh – ABHD4 (mouse) inhibition, primary FP screen; Q8VD66; purified mABHD4, FP-Rh probe fluorescence polarization; inhibition, % at 8.92 µM; 370,000 tested, 0.54% active; AID 720543;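 active means inhibition exceeding the mean over every tested compound plus 3 SD, cut at about 30% in these data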;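 further: 0% = plate median of compound wells and 100% = S159A mutant with DMSO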
Target sequence (Q8VD66 whole entry, looked up): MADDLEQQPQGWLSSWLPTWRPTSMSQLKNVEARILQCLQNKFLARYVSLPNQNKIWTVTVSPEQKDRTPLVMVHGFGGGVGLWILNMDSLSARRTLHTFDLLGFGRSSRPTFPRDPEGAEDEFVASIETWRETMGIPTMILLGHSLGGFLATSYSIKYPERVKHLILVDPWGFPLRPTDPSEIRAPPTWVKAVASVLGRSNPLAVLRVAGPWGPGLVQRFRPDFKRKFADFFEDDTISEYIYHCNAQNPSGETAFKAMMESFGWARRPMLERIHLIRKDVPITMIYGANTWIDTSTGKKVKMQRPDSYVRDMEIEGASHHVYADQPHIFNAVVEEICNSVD
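System: mouse ABHD4 enzyme, wild type / Medium: HEPES pH 7.0, NaCl, Pluronic buffer / Reagent: FP-Rh activity-based fluorescent probe / Control set: S159A mutant high control, sample median low control / Detection: fluorescence polarization with parallel and perpendicular emission, 525/598 nm / Schedule: 45 min + 60 min at 25 °C / Compound dosing: 8.92 µM, single dose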
SIAE inh – human SIAE inhibition, primary screen. Q9HAT2. SIAE FP-Rh probe binding, fluorescence polarization. inhibition, % at 9.66 µM. 370,000 tested, 0.69% active;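 active means inhibition above a cutoff: mean of compounds within the control limits plus 3 SD of those, cut at about 17% in these data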;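 further: 0% = plate median of compound wells and 100% = probe without SIAE protein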
TCR CD3 inh – inhibitors of human TCR-CD3 interaction; 360,000 tested, 0.37% active; TAMRA-labeled TCR probe fluorescence, biochemical; inhibition, % at 9.4 µM; AID 651800; in the data active means inhibition above about 19%;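 further: recombinant mutant TCR 2C K166C tagged with TAMRA read by polarization; 0% = receptor in buffer alone and 100% = receptor with positive control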
HTRA1 inhibitor – blocks human HTRA1 serine peptidase; Q92743; recombinant HTRA1, FP-rhodamine activity-based probe, fluorescence polarization; inhibition, % at 5.96 µM; 340,000 tested, 0.5% active; in the data active means inhibition above about 36%;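 further: 0% = enzyme with DMSO and 100% = wells lacking enzyme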
PRMT1 inh – blocks human protein arginine methyltransferase 1; AID 652257; 370,000 tested, 1.3% active; recombinant PRMT1, activity-based probe fluorescence polarization; inhibition, % at 2.79 µM; Q99873;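 active means inhibition above about 21% made by adding two undisclosed values, limit read from the data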
PRMT1 inh conf – confirmation of human PRMT1 inhibitors | inhibition, % at 2.79 µM | 3,300 tested, 42% active | recombinant His-PRMT1, activity-based probe fluorescence polarization | shares compounds with PRMT1 inh;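 active means mean inhibition across replicates above the hit cutoff derived for the earlier primary screen, cut at about 22% in these data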
Active calls of the source: *; x = no result given. This is a sample that favours compounds with a hit; in the whole collection about 2.5% have one here.

SMILES	ABHD4 inh	SIAE inh	TCR CD3 inh	HTRA1 inhibitor	PRMT1 inh	PRMT1 inh conf
CN1C(=O)NC(=O)/C(=C/c2ccc([N+](=O)[O-])s2)C1=O	-7	-7	-13	14	31*	58*
Cc1ccc(OC(=O)N(C)C[C@H]2OCc3cnnn3CCCC(=O)N([C@H](C)CO)C[C@H]2C)cc1	-4	8	1	x	-4	x
Cc1ccc(OP2(=O)Nc3cc(C)c(C)cc3S2)cc1 (centres undefined)	8	15	3	13	67*	60*
COc1ccc(N2C(=O)/C(=C/c3ccc(OC)c(OC)c3)C(=O)NC2=S)cc1	4	-3	-4	0	41*	49*
C=CCn1c(O)c(C=Nc2ccc(F)cc2)c(=O)[nH]c1=O	1	-6	0	3	7	x
O=[N+]([O-])NC1=NCCN1Cc1ccc(Cl)nc1	2	14	4	8	0	x
NC(=S)/N=C/c1c(O)[nH]c(=O)[nH]c1=O	3	-5	10	9	34*	4
Oc1ccccc1/C=N/NP(=S)(c1ccccc1)c1ccccc1	-36	-15	-4	-31	11	x
C[C@@H]1CNCCN1c1ccc(N2CC[C@@H](O)C2)c(C#N)c1	2	7	0	x	-5	x
COc1ccc(C(C)=O)cc1Cc1c(O)[nH]c(=S)[nH]c1=O	5	-1	1	-1	28*	-1
COC(=O)[C@H]1C[C@@]2(C)c3ccccc3N[C@H]2N1	0	3	x	x	2	x
Nc1ccc2nonc2c1[N+](=O)[O-]	19	0	10	15	92*	78*
C=C1C(=O)OC2CC3(C)OC3CCC(C)=CC(OC(C)=O)C12 (centres undefined)	-1	-4	-3	2	4	x
c1coc(CN2Cc3ccccc3-n3nncc3C2)c1	-11	-6	-13	13	9	x
Nc1ccc2ccc3cccc[n+]3c2c1	6	1	4	13	175*	150*
CCc1ccc(N2C(=O)NC(=O)/C(=C\C=C\c3ccco3)C2=O)cc1	-14	-15	-15	8	27*	6
CCCCn1nnnc1C(CCSC)N1CCC2(CC1)C(=O)NCN2c1ccccc1 (centres undefined)	-4	11	4	x	-6	x
CCCCN1C(=O)/C(=C/C=C/c2ccco2)C(=O)NC1=S	-113	-75	-91	-41	39*	44*
COP(=S)(OC)SCN1C(=O)c2ccccc2C1=O	0	5	5	0	59*	76*
COC(=O)COc1ccc(/C=C2\C(=O)NC(=S)N(c3ccc(C)cc3)C2=O)cc1OC	5	-2	-6	-3	32*	27*
CCOc1ccc(-n2c(O)c(C=Nc3ccc(N(CC)CC)cc3)c(=O)[nH]c2=O)cc1	14	7	-1	3	3	x
CN1C(=O)NC(=O)/C(=C/c2ccc(C(=O)O)cc2)C1=O	-4	7	-3	1	31*	6
C=C1C(=O)OC2CC3(C)OC3C3OC3C3=CC(OC3=O)C12 (centres undefined)	-5	6	1	x	44*	40*
O=C(OCC(=O)c1ccc([N+](=O)[O-])cc1)/C(=C/c1ccc(Cl)cc1)NC(=O)c1ccccc1	6	5	-9	-3	46*	3
CCc1ccc(/C=C(/C#N)C(N)=S)cc1	6	1	-2	-2	30*	5
SMILES	ABHD4 inh	SIAE inh	TCR CD3 inh	HTRA1 inhibitor	PRMT1 inh	PRMT1 inh conf
COC(=O)C1=C(c2ccc(OC)c(OC)c2)C[C@@H]2CC[C@H]1N2C(=O)NCCCOC(C)C	1	4	0	3	-4	x
COC(=O)N(c1ccccc1)P1(=S)OCCO1	-2	4	0	2	30*	44*
C=C(C)[C@@]12OC3(c4ccccc4)O[C@@H]1C1[C@@H]4O[C@]4(CO)[C@@H](O)[C@]4(O)C(=O)C(C)=C[C@H]4[C@@]1(O3)[C@H](C)[C@H]2OC(=O)/C=C/C=C/c1ccccc1 (some centres undefined)	x	x	x	-83	x	x
CNS(=O)(=O)c1ccc(-c2ccc(C=C3C(=O)NC(=O)NC3=O)o2)cc1	1	-11	-5	-6	4	x
CC(C)(C)n1nnnc1C(c1cccc2ccccc12)N1CCC2(CC1)C(=O)NCN2c1ccccc1 (centres undefined)	3	4	-1	x	0	x
O=C1NC(=O)C(=Cc2ccc(SC3CCCCC3)o2)C(=O)N1	9	-6	-2	-2	26*	4
O=C1c2ccccc2-c2cc3ccccc3cc21	4	-12	7	-24	9	x
O=c1[nH]sc2cc(F)ccc12	10	7	5	2	73*	69*
O=[N+]([O-])c1ccc(N2CCOCC2)c2c1no[n+]2[O-]	-22	-9	5	-3	27*	2
O=C(c1ccc2c(c1)OCO2)C1CCCN(Cc2ccc(F)c(F)c2)C1 (centres undefined)	-8	1	7	-6	-1	x
O=C1NC(=S)SC1=Cc1ccc(N(CCCl)CCCl)cc1	-29	-23	7	-8	-5	x
O=C(O)c1ccccc1-c1ccc(C=C2C(=O)N(c3ccccc3)C(=S)N(c3ccccc3)C2=O)o1	8	2	-6	-12	39*	59*
Cn1cnc([N+](=O)[O-])c1Sc1ccc([N+](=O)[O-])cc1	-2	-2	-9	5	48*	13
O=P(C(Cl)Cl)(N1CCOCC1)N1CCOCC1	-7	6	4	-1	0	x
CCOC(=O)CC[C@@H]1CC[C@]2(CCCN(Cc3ccccn3)C2)O1	4	0	x	x	3	x
N#CSCC(=O)N1c2ccccc2CCc2ccccc21	0	1	1	-1	58*	50*
COC(=O)C1=C(c2ccc(OCc3ccccc3)cc2)C[C@@H]2CC[C@H]1N2C(=O)NCCc1ccc(F)cc1	15	-8	-5	-43	4	x
COC(=O)C1=C(C(=O)OC)C2OC1c1cc3ccccc3cc12	-4	-1	-11	1	64*	46*
Cc1cc(N2CCNC[C@H]2C)ccc1N1CC[C@@H](O)C1	25	9	-2	x	51*	8
O=CC(Br)P(=O)(N1CCOCC1)N1CCOCC1 (centres undefined)	-2	0	-1	x	26*	31*
CCOC(=O)[C@]12Cc3ccc4ccccc4c3[C@H]1N(Cc1ccccc1)C(=O)c1ccccc12	-15	-7	-1	x	-9	x
O=C1c2cccc(N3CCNCC3)c2C2CCCCN12 (centres undefined)	8	-1	5	x	-1	x
CNC(=O)CSP(=S)(OC)OC	-2	12	-1	4	32*	29*
C[C@H](CO)N1C[C@H](C)[C@H](CN(C)C(=O)Oc2ccccc2)OCc2cnnn2CCCC1=O	-1	-1	-6	3	-1	x
CCOC(=O)CNC(=O)N1Cc2ccccc2-n2nncc2C1	-9	-6	-7	3	6	x
